Experimental data from ChEMBL document CHEMBL1141447, “Nitrogen-containing verticillene diterpenoids from the Taiwanese soft coral Cespitularia taeniata” (2007).
Values after ≈ are worked out from the molar mass of the structure shown. Active and inactive are the calls of the source. No cut-off for these calls is given here.

Assays:
L1210 = assay: Cytotoxicity against mouse L1210 cells at 5.1 ug/ml after 48 hrs; type: functional, cell-based
Procedure, shortened: (§1)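 KB (human oral epidermoid carcinoma) or L1210 (mouse leukemia) cells were incubated at 37 °C for 48 h in medium with graded concentrations of compound, dissolved in 0.6% Me2SO. IC50 was read from a plot of log concentration against growth rate of the treated cells.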

Staphylococcus aureus = assay: Antimicrobial activity against Staphylococcus aureus 209P; type: functional, organism-based
Micrococcus luteus = assay: Antimicrobial activity against Micrococcus luteus IFM2066; type: functional
KB = assay: Cytotoxicity against human KB cells at 3.7 ug/ml after 48 hrs; type: functional, cell-based; procedure, shortened: as §1
Trichophyton benhamiae [1] = assay: Antimicrobial activity against Trichophyton mentagrophytes IFM45110; type: functional, Arthroderma benhamiae
Trichophyton benhamiae [2] = assay: Antimicrobial activity against Trichophyton mentagrophytes; type: functional, Arthroderma benhamiae
Cryptococcus neoformans = assay: Antimicrobial activity against Cryptococcus neoformans IFM46914; type: functional

MIC (Micrococcus luteus)	MIC (Trichophyton benhamiae [1])	MIC (Trichophyton benhamiae [2])	MIC (Cryptococcus neoformans)	Compound	Activity (L1210)	Activity (Staphylococcus aureus)	Activity (KB)
4.16 µg/mL (≈ 13.2 µM)	–	–	–	C=C1CC[C@@H]2CCC3=C([C@@H](C/C(C)=C/[C@@H](O)C1)NC3=O)C2(C)C [CESPITULACTAM D]	inactive	inactive	inactive
–	2.08 µg/mL (≈ 5.79 µM)	–	–	C=C1CC[C@@H]2CCC3=C(C2(C)C)[C@@](O)(C/C(C)=C/[C@@H](O)C1)N(CC)C3=O [CESPITULACTAM G]	inactive	inactive	inactive
–	–	4.16 µg/mL (≈ 11.6 µM)	–	C=C1CC[C@@H]2CCC3=C([C@@H](C/C(C)=C/[C@@H](OC(C)=O)C1)NC3=O)C2(C)C [CESPITULACTAM E]	inactive	inactive	inactive
4.16 µg/mL (≈ 9.55 µM)	–	–	4.16 µg/mL (≈ 9.55 µM)	C=C1CC[C@@H]2CC[C@@H]3C(=O)N(CCc4ccc(O)cc4)C(=C3C2(C)C)C/C(C)=C/[C@@H](O)C1 [CESPITULACTAM K]	Active	inactive	Active
4.16 µg/mL (≈ 9.07 µM)	–	4.16 µg/mL (≈ 9.07 µM)	4.16 µg/mL (≈ 9.07 µM)	C=C1CC[C@@H]2CCC3=C([C@@H](C/C(C)=C/[C@@H](O)C1)N(CCc1c[nH]c4ccccc14)C3=O)C2(C)C [CESPITULACTAM J]	inactive	inactive	inactive
–	–	–	–	C=C1CC[C@@H]2CCC3=C([C@@H](C/C(C)=C/[C@@H](O)C1)N(C)C3=O)C2(C)C	inactive	inactive	inactive
–	–	–	4.16 µg/mL (≈ 12.6 µM)	C=C1CC[C@@H]2CCC3C(=O)N/C(=C/C(C)CC(=O)C1)C3(O)C2(C)C (stereo partly drawn)	inactive	inactive	inactive
–	–	–	–	C=C1CC[C@@H]2CCC3=C(C2(C)C)[C@@](O)(C/C(C)=C/[C@@H](O)C1)NC3=O	inactive	inactive	inactive
